Source: ChEMBL document CHEMBL2163192, “N,N-Dimethyl-[9-(arylsulfonyl)-2,3,4,9-tetrahydro-1H-carbazol-3-yl]amines as novel, potent and selective 5-HT₆ receptor antagonists” (Bioorg Med Chem Lett, 2012)

Tests used:
[1] = biological target: T1, 5-hydroxytryptamine receptor 6 (Homo sapiens, UniProt P50406); assay: Binding affinity to human 5-HT6 receptor
How it was run: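 Radioligand binding assay at human 5-HT6 receptor; Ki values determined in triplicate.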

[2] = biological target: T1, 5-hydroxytryptamine receptor 6; assay: Displacement of [3H]LSD from human cloned 5-HT6 receptor expressed in HEK293 cells; assay type: cell-based
[3] = biological target: CYP3A4 (Homo sapiens, UniProt P08684); assay: Inhibition of human CYP3A4 at 3 uM; assay type: ADME
How it was run: (§1)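 Isoform-selective inhibition assays using heterologously expressed human CYP enzymes; compounds tested at 3 μM; percent inhibition reported.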

[4] = biological target: Histamine H4 receptor (Homo sapiens) (UniProt Q9H3N8); assay: Inhibition of histamine H4 receptor at 10 uM
How it was run: (§2)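 In-house selectivity panel of related receptors and transporters; each compound tested at 1 μM and 10 μM; percent inhibition determined in duplicate and the mean of the two reported.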

[5] = biological target: Sodium-dependent serotonin transporter (Homo sapiens) (UniProt P31645); assay: Inhibition of SERT at 1 uM; how it was run: as §2
[6] = biological target: T2, Alpha-1B adrenergic receptor (Homo sapiens) (UniProt P35368); assay: Inhibition of alpha1B adrenergic receptor at 1 uM; how it was run: as §2
T2 sequence (whole entry): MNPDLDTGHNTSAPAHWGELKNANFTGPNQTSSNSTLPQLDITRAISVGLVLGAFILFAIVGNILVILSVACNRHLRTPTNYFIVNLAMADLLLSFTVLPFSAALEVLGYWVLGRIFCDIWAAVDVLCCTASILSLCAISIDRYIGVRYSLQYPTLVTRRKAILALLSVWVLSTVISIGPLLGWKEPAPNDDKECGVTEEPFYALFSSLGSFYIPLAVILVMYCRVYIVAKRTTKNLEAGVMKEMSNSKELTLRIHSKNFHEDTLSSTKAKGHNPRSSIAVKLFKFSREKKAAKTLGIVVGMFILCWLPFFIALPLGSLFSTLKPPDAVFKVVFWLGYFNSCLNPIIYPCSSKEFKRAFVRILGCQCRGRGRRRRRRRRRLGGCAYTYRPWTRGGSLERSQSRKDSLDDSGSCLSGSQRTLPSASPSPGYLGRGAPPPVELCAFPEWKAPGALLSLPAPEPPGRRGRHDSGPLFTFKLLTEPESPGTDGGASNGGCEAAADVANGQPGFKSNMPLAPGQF

[7] = biological target: T3, 5-hydroxytryptamine receptor 1A (Homo sapiens) (UniProt P08908); assay: Inhibition of 5-HT1A receptor at 10 uM; how it was run: as §2
T3 sequence (whole entry): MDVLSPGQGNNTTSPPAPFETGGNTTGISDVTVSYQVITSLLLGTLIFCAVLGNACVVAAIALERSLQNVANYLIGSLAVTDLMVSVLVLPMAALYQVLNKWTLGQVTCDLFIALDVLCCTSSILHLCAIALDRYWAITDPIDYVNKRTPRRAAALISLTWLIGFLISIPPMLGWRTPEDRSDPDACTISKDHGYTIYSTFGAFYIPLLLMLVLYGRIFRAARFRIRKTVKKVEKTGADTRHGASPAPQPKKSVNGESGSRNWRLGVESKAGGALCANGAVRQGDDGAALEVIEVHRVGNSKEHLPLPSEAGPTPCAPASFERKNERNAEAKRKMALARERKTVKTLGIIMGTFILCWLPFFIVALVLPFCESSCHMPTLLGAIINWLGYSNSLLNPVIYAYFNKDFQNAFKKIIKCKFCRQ

[8] = biological target: Histamine H4 receptor (Homo sapiens) (UniProt Q9H3N8); assay: Inhibition of histamine H4 receptor at 1 uM; how it was run: as §2
[9] = biological target: 5-hydroxytryptamine receptor 2A (Homo sapiens) (UniProt P28223); assay: Inhibition of 5-HT2A receptor at 1 uM; how it was run: as §2
[10] = biological target: Sodium-dependent dopamine transporter (Homo sapiens) (UniProt Q01959); assay: Inhibition of DAT at 10 uM; how it was run: as §2
[11] = biological target: CYP2C19 (Homo sapiens, UniProt P33261); assay: Inhibition of human CYP2C19 at 3 uM; assay type: ADME; how it was run: as §1
[12] = biological target: T2, Alpha-1B adrenergic receptor (Homo sapiens); assay: Inhibition of alpha1B adrenergic receptor at 10 uM; how it was run: as §2
[13] = biological target: CYP2D6 (Homo sapiens, UniProt P10635); assay: Inhibition of human CYP2D6 at 3 uM; assay type: ADME; how it was run: as §1
[14] = biological target: Histamine H3 receptor (Homo sapiens) (UniProt Q9Y5N1); assay: Inhibition of histamine H3 receptor at 10 uM; how it was run: as §2
[15] = biological target: D(2) dopamine receptor (Homo sapiens) (UniProt P14416); assay: Inhibition of dopamine D2 receptor at 10 uM; how it was run: as §2
[16] = biological target: T1, 5-hydroxytryptamine receptor 6; assay: Antagonist activity at human recombinant 5-HT6 receptor expressed in CHO cells assessed as inhibition of 5-HT-stimulated cAMP accumulation after 4 hrs by luciferase reporter gene assay; assay type: functional, cell-based
How it was run: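 Cell-based, non-radioactive reporter gene assay measuring antagonism of 5-HT-stimulated cAMP formation at human 5-HT6 receptor; IC50 and Kb values determined in duplicate.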

[17] = biological target: D(2) dopamine receptor (Homo sapiens) (UniProt P14416); assay: Inhibition of dopamine D2 receptor at 1 uM; how it was run: as §2
[18] = biological target: Sodium-dependent serotonin transporter (Homo sapiens) (UniProt P31645); assay: Inhibition of SERT at 10 uM; how it was run: as §2
[19] = biological target: 5-hydroxytryptamine receptor 2A (Homo sapiens) (UniProt P28223); assay: Inhibition of 5-HT2A receptor at 10 uM; how it was run: as §2
[20] = biological target: T3, 5-hydroxytryptamine receptor 1A (Homo sapiens); assay: Inhibition of 5-HT1A receptor at 1 uM; how it was run: as §2
[21] = biological target: Sodium-dependent dopamine transporter (Homo sapiens) (UniProt Q01959); assay: Inhibition of DAT at 1 uM; how it was run: as §2
[22] = biological target: Histamine H3 receptor (Homo sapiens) (UniProt Q9Y5N1); assay: Inhibition of histamine H3 receptor at 1 uM; how it was run: as §2
[23] = Drug metabolism in human liver microsomes; assay type: ADME, Microsome; conditions: read-out: Drug metabolism
[24] = Drug metabolism in rat liver microsomes; assay type: ADME, Microsome; conditions: read-out: Drug metabolism

Sequence of D(2) dopamine receptor (Homo sapiens) (P14416 whole entry): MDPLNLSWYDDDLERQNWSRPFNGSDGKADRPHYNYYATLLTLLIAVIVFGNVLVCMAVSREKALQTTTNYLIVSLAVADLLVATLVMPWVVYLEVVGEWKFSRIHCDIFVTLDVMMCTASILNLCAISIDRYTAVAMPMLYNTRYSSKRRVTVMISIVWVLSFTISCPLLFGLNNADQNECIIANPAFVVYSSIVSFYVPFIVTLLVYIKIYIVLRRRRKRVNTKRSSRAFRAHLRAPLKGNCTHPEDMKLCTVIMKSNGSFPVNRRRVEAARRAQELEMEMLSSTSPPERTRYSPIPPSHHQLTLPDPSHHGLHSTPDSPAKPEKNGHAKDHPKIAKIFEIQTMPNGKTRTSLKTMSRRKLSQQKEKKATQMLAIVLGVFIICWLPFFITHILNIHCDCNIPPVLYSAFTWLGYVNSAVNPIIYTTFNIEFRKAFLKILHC
Sequence of 5-hydroxytryptamine receptor 2A (Homo sapiens) (P28223 whole entry): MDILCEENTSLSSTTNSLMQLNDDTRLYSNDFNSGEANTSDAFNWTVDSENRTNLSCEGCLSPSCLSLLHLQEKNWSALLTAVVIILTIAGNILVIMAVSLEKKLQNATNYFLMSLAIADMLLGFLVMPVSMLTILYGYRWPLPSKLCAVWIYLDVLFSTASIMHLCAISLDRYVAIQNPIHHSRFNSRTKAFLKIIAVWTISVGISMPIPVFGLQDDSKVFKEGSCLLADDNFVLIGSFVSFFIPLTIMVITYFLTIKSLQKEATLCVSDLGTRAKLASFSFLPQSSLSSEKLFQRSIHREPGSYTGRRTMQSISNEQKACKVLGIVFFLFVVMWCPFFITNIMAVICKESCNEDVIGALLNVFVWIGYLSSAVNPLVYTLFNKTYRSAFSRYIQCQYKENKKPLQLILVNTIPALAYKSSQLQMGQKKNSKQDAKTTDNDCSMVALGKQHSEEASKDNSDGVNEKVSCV
Sequence of Histamine H4 receptor (Homo sapiens) (Q9H3N8 whole entry): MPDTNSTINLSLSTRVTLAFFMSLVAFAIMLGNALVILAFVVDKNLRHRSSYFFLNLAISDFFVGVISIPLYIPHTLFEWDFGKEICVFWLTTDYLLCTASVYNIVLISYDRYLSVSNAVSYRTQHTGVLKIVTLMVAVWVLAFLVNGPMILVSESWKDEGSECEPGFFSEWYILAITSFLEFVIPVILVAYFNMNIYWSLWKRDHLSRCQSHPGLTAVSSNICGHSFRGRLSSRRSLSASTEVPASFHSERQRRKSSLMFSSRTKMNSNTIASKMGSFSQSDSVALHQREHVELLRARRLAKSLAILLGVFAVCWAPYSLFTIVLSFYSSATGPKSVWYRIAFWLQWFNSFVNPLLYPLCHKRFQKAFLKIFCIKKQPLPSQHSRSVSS
Sequence of Sodium-dependent serotonin transporter (Homo sapiens) (P31645 whole entry, looked up): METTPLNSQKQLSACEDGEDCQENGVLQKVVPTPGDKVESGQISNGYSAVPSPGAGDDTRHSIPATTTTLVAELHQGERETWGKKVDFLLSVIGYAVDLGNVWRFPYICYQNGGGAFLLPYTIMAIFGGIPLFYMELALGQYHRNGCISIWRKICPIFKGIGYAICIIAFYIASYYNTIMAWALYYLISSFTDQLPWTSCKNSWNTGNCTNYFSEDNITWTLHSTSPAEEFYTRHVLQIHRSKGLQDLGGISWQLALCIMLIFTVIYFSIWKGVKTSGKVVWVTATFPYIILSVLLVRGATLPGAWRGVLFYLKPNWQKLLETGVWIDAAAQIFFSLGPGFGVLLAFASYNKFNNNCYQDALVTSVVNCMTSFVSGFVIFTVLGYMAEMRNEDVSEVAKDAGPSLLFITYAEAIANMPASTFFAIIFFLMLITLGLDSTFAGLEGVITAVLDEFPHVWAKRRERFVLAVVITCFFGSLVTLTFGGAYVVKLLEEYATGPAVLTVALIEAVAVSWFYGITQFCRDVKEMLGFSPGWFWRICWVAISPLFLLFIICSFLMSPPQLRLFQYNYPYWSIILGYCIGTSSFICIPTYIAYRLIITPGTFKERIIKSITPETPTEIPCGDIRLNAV
T1 sequence (P50406 whole entry): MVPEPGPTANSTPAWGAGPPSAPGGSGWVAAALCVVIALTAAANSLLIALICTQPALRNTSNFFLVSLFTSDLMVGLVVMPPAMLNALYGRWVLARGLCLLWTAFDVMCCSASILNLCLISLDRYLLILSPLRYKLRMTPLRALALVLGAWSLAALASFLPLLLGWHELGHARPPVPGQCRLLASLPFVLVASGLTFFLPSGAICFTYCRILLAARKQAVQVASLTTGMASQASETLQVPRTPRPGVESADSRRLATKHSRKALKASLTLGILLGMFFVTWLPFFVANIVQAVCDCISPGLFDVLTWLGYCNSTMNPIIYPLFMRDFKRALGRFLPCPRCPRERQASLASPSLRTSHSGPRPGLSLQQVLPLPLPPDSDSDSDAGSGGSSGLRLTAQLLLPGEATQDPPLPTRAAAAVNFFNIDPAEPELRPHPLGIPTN
Sequence of Histamine H3 receptor (Homo sapiens) (Q9Y5N1 whole entry): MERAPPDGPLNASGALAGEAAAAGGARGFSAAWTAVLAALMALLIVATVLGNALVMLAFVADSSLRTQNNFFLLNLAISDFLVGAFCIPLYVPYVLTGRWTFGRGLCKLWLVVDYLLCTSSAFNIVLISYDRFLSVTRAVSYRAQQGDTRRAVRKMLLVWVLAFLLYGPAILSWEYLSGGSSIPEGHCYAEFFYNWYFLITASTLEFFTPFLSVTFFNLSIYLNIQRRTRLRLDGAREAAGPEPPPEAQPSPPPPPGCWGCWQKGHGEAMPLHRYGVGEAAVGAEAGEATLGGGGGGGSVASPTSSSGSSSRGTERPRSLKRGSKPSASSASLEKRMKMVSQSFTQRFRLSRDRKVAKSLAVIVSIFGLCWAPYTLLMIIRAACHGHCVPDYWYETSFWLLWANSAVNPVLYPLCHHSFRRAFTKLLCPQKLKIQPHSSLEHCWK
Sequence of Sodium-dependent dopamine transporter (Homo sapiens) (Q01959 whole entry): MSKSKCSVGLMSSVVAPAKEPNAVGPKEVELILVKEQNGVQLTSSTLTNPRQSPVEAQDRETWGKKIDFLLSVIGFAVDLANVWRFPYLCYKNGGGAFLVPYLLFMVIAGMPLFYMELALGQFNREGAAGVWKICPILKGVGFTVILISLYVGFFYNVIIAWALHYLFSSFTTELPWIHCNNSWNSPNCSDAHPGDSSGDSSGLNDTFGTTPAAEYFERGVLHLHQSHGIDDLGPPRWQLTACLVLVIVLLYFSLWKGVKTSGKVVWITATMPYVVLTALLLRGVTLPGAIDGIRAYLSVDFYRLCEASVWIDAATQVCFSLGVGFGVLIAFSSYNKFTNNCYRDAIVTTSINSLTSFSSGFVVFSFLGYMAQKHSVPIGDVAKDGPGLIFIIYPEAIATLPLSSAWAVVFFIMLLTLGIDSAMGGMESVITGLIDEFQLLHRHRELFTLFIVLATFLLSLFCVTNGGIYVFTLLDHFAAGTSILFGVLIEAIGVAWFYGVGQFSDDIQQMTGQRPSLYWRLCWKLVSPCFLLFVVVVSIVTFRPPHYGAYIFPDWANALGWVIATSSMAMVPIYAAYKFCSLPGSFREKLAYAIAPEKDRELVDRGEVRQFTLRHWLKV
Sequence of CYP2C19 (P33261 whole entry): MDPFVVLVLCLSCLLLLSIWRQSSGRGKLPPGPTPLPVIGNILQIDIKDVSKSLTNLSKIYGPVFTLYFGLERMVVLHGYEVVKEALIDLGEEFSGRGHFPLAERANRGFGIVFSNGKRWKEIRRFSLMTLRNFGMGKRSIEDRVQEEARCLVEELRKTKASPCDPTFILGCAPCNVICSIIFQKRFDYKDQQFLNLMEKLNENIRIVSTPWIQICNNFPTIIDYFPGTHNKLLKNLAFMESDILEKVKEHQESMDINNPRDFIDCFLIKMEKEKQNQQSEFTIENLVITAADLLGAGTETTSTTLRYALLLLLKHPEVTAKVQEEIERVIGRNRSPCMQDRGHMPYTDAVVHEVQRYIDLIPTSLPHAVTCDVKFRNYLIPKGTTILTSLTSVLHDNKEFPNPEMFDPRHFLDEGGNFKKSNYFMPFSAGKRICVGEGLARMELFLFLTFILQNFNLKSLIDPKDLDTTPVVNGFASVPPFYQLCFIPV
Sequence of CYP2D6 (P10635 whole entry): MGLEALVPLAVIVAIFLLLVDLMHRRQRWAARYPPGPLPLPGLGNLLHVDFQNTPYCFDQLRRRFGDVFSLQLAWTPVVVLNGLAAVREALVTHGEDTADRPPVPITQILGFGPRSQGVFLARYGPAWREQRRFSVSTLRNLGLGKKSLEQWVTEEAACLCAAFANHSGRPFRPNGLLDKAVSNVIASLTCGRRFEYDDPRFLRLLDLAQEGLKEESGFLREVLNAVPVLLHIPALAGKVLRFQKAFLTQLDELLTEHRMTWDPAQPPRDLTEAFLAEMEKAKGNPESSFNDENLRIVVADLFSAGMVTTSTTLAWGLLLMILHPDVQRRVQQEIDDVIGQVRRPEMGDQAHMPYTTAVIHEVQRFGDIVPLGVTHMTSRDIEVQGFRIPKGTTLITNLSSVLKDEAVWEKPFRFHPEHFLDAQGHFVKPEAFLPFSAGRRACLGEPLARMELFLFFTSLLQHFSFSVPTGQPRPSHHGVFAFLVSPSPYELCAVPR
Sequence of CYP3A4 (P08684 whole entry, canonical isoform): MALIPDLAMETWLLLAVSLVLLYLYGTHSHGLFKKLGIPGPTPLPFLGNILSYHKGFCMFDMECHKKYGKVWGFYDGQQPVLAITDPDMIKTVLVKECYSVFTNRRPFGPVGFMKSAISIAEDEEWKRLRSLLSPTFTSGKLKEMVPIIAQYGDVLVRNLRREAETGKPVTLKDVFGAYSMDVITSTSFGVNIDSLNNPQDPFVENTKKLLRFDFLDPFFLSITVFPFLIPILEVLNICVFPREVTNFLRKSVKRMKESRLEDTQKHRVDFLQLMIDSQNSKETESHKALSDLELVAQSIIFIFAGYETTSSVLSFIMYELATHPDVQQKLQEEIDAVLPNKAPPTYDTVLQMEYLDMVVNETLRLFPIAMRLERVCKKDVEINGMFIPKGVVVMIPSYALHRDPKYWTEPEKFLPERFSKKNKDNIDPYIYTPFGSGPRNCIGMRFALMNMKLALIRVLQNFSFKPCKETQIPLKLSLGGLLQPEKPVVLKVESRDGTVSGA

NC1Cc2cccc3c2c(cn3S(=O)(=O)c2ccccc2)C1 (configuration not stated)
Ki [1]: 1.6 nM

COc1ccc2c(c1)c(CCN(C)C)c1n2S(=O)(=O)c2ccccc2-1
Ki [1]: 96 nM

COc1ccc(S(=O)(=O)n2c3c(c4cc(OC)ccc42)CC(N(C)C)CC3)cc1 (racemic)
Ki [2]: 19.8 nM

NC1CCc2c(c3ccccc3n2S(=O)(=O)c2cccc(C(F)(F)F)c2)C1 (racemic)
Ki [2]: 73.4 nM

COc1ccc2c(c1)c1c(n2S(=O)(=O)c2cccc(C(F)(F)F)c2)CCC(N)C1 (racemic)
Ki [2]: 39.1 nM

CN(C)C1CCc2c(c3ccccc3n2S(=O)(=O)c2ccccc2)C1 (racemic)
Ki [2]: 8.82 nM

CN(C)C1CCc2c(c3cc(Br)ccc3n2S(=O)(=O)c2ccccc2)C1 (racemic)
inhibition at 3 µM [3]: 10% | inhibition [4]: 3.85% | inhibition [5]: 0% | inhibition [6]: 4.22% | inhibition [7]: 43.9% | inhibition [8]: 0% | inhibition [9]: 15.2% | inhibition [10]: 7.7% | inhibition at 3 µM [11]: 50% | inhibition [12]: 16.2% | inhibition at 3 µM [13]: 50% | inhibition [14]: 24.8% | inhibition [15]: 67.4% | IC50 [16]: 2060 nM | Kb [16]: 21.5 nM | inhibition [17]: 16.4% | inhibition [18]: 2.77% | inhibition [19]: 51.4% | inhibition [20]: 22.3% | inhibition [21]: 0% | inhibition [22]: 23.4% | Ki [2]: 1.83 nM

CN(C)C1CCc2c(c3cc(Cl)ccc3n2S(=O)(=O)c2ccccc2)C1 (racemic)
Ki [2]: 16.1 nM

CSc1ccc2c(c1)c1c(n2S(=O)(=O)c2ccccc2)CCC(N(C)C)C1 (racemic)
Ki [2]: 4.57 nM

CN(C)C1CCc2c(c3cc(F)cc(F)c3n2S(=O)(=O)c2ccccc2)C1 (racemic)
Ki [2]: 7.95 nM

CN(C)C1CCc2c(c3ccccc3n2S(=O)(=O)c2ccc(Br)cc2)C1 (racemic)
Ki [2]: 15.5 nM

CN(C)C1CCc2c(c3cc(Cl)ccc3n2S(=O)(=O)c2ccc(Br)cc2)C1 (racemic)
Ki [2]: 41.1 nM

CN(C)C1CCc2c(c3ccccc3n2S(=O)(=O)c2cccc(Cl)c2)C1 (racemic)
inhibition [4]: 10.3% | inhibition [5]: 2.69% | inhibition [6]: 4.24% | inhibition [7]: 50.3% | inhibition [8]: 4.9% | inhibition [9]: 7.37% | inhibition [10]: 7.21% | inhibition [12]: 7.92% | inhibition [14]: 39.9% | inhibition [15]: 32.1% | inhibition [17]: 15.3% | inhibition [18]: 1.49% | inhibition [19]: 35.2% | inhibition [20]: 29.9% | inhibition [21]: 0% | inhibition [22]: 11% | Ki [2]: 4.21 nM

CN(C)C1CCc2c(c3cc(F)ccc3n2S(=O)(=O)c2cccc(Cl)c2)C1 (racemic)
Ki [2]: 5.01 nM

CSc1ccc2c(c1)c1c(n2S(=O)(=O)c2cccc(Cl)c2)CCC(N(C)C)C1 (racemic)
Ki [2]: 2.68 nM

CN(C)C1CCc2c(c3ccccc3n2S(=O)(=O)c2cccc(C(F)(F)F)c2)C1 (racemic)
inhibition at 3 µM [3]: 10% | inhibition [4]: 18% | inhibition [5]: 9.14% | inhibition [6]: 5.26% | inhibition [7]: 57.5% | inhibition [8]: 4.14% | inhibition [9]: 5.6% | inhibition [10]: 24.8% | inhibition at 3 µM [11]: 50% | inhibition [12]: 8.72% | inhibition at 3 µM [13]: 50% | inhibition [14]: 49.1% | inhibition [15]: 60.4% | IC50 [16]: 1950 nM | Kb [16]: 20.4 nM | metabolised [23]: 17% | inhibition [17]: 16.3% | metabolised [24]: 72% | inhibition [18]: 20.7% | inhibition [19]: 19.6% | inhibition [20]: 44.5% | inhibition [21]: 18.4% | inhibition [22]: 26.8% | Ki [2]: 1.92 nM

CN(C)C1CCc2c(c3cc(Br)ccc3n2S(=O)(=O)c2cccc(C(F)(F)F)c2)C1 (racemic)
Ki [2]: 5.5 nM

CN(C)C1CCc2c(c3cc(Cl)ccc3n2S(=O)(=O)c2cccc(C(F)(F)F)c2)C1 (racemic)
Ki [2]: 12.2 nM

COc1ccc2c(c1)c1c(n2S(=O)(=O)c2cccc(C(F)(F)F)c2)CCC(N(C)C)C1 (racemic)
Ki [2]: 3.71 nM

CN(C)C1CCc2c(c3ccccc3n2S(=O)(=O)c2ccccc2Br)C1 (racemic)
Ki [2]: 2.85 nM

CN(C)C1CCc2c(c3cc(Cl)ccc3n2S(=O)(=O)c2ccccc2Br)C1 (racemic)
Ki [2]: 8.13 nM

CN(C)C1CCc2c(c3cc(F)ccc3n2S(=O)(=O)c2ccccc2Br)C1 (racemic)
Ki [2]: 5.02 nM

CN(C)C1CCc2c(c3ccccc3n2S(=O)(=O)c2ccccc2Cl)C1 (racemic)
Ki [2]: 9.15 nM

COc1ccc2c(c1)c1c(n2S(=O)(=O)c2ccccc2Cl)CCC(N(C)C)C1 (racemic)
Ki [2]: 4.68 nM

CN(C)C1CCc2c(c3ccccc3n2S(=O)(=O)c2ccccc2F)C1 (racemic)
Ki [2]: 10.4 nM

COc1ccc2c(c1)c1c(n2S(=O)(=O)c2ccccc2F)CCC(N(C)C)C1 (racemic)
Ki [2]: 3.63 nM

Cc1ccc(S(=O)(=O)n2c3c(c4ccccc42)CC(N(C)C)CC3)cc1 (racemic)
Ki [2]: 8.28 nM

Cc1ccc(S(=O)(=O)n2c3c(c4cc(Cl)ccc42)CC(N(C)C)CC3)cc1 (racemic)
Ki [2]: 18.1 nM

CC(C)c1ccc(S(=O)(=O)n2c3c(c4cc(Br)ccc42)CC(N(C)C)CC3)cc1 (racemic)
Ki [2]: 7.5 nM

COc1ccc(S(=O)(=O)n2c3c(c4ccccc42)CC(N(C)C)CC3)cc1 (racemic)
Ki [2]: 20.4 nM

COc1ccc(S(=O)(=O)n2c3c(c4cc(Br)ccc42)CC(N(C)C)CC3)cc1 (racemic)
Ki [2]: 29 nM

COc1ccc(S(=O)(=O)n2c3c(c4cc(SC)ccc42)CC(N(C)C)CC3)cc1 (racemic)
Ki [2]: 6.89 nM

CN(C)C1CCc2c(c3cc(Br)ccc3n2S(=O)(=O)c2cc(C(F)(F)F)ccc2Cl)C1 (racemic)
Ki [2]: 70.6 nM

CN(C)C1CCc2c(c3cc(Br)ccc3n2S(=O)(=O)c2ccc(F)c(F)c2F)C1 (racemic)
Ki [2]: 61.2 nM

CN(C)C1CCc2c(c3cc(Br)ccc3n2S(=O)(=O)c2ccc(F)c(F)c2)C1 (racemic)
Ki [2]: 29 nM

CNC1CCc2c(c3ccccc3n2S(=O)(=O)c2cccc(C(F)(F)F)c2)C1 (racemic)
Ki [2]: 17.1 nM

CNC1CCc2c(c3cc(OC)ccc3n2S(=O)(=O)c2cccc(C(F)(F)F)c2)C1 (racemic)
Ki [2]: 13.1 nM
